Test results published in ChEMBL document CHEMBL1150225, “Cytotoxic cholestane glycosides from the bulbs of Ornithogalum saundersiae” (J Nat Prod, 2001).

What was measured:
[1] = tested on: OVCAR-3; assay: Cytotoxicity against human OVCAR-3 cells; type: functional
[2] = tested on: Malme-3M; assay: Cytotoxicity against human MALME-3M cells; type: functional
[3] = tested on: HCC 2998; assay: Cytotoxicity against human HCC2998 cells; type: functional
[4] = tested on: SK-MEL-5; assay: Cytotoxicity against human SK-MEL-5 cells; type: functional
[5] = tested on: HCT-116; assay: Cytotoxicity against human HCT116 cells; type: functional
[6] = tested on: OVCAR-4; assay: Cytotoxicity against human OVCAR4 cells; type: functional
[7] = tested on: NCI-H23; assay: Cytotoxicity against human NCI-H23 cells; type: functional
[8] = tested on: M14; assay: Cytotoxicity against human M14 cells; type: functional
[9] = tested on: SW-620; assay: Cytotoxicity against human SW620 cells; type: functional
[10] = tested on: KM12; assay: Cytotoxicity against human KM12 cells; type: functional
[11] = tested on: SK-OV-3; assay: Cytotoxicity against human SKOV3 cells; type: functional
[12] = tested on: CCRF-CEM; assay: Cytotoxicity against human CCRF-CEM cells; type: functional
[13] = Cytotoxicity against human MCF7/ADR cells; type: functional; conditions: NCI/ADR-RES
[14] = tested on: MDA-N; assay: Cytotoxicity against human MDA-N cells; type: functional
[15] = tested on: TK-10; assay: Cytotoxicity against human TK10 cells; type: functional
[16] = tested on: SNB-19; assay: Cytotoxicity against human SNB19 cells; type: functional
[17] = tested on: EKVX; assay: Cytotoxicity against human EKVX cells; type: functional
[18] = tested on: K562; assay: Cytotoxicity against human K562 cells; type: functional
[19] = tested on: SF-268; assay: Cytotoxicity against human SF268 cells; type: functional
[20] = tested on: RXF 393; assay: Cytotoxicity against human RXF393 cells; type: functional
[21] = tested on: SR; assay: Cytotoxicity against human SR cells; type: functional
[22] = tested on: HCT-15; assay: Cytotoxicity against human HCT15 cells; type: functional
[23] = tested on: SN12C; assay: Cytotoxicity against human SN12C cells; type: functional
[24] = tested on: HOP-62; assay: Cytotoxicity against human HOP62 cells; type: functional
[25] = tested on: NCI-H522; assay: Cytotoxicity against human NCI-H522 cells; type: functional
[26] = tested on: HOP-92; assay: Cytotoxicity against human HOP92 cells; type: functional
[27] = tested on: T47D; assay: Cytotoxicity against human T47D cells; type: functional
[28] = tested on: HL-60; assay: Cytotoxicity against human HL60 cells after 72 hrs by MTT assay; type: functional, cell-based; conditions: HL-60, 72 h
In short: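 HL-60 leukemia cells kept in RPMI 1640 with 10% fetal bovine serum, L-glutamine, 100 units/mL penicillin and 100 μg/mL streptomycin. Cells at 3 × 10^4 cells/mL exposed continuously to compound for 72 h. Growth read by MTT reduction. IC50 (50% inhibition) calculated from each compound's dose–response curve.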

[29] = tested on: IGROV-1; assay: Cytotoxicity against human IGROV1 cells; type: functional
[30] = tested on: ACHN; assay: Cytotoxicity against human ACHN cells; type: functional
[31] = tested on: PC-3; assay: Cytotoxicity against human PC3 cells; type: functional
[32] = tested on: DU-145; assay: Cytotoxicity against human DU145 cells; type: functional
[33] = tested on: UACC-62; assay: Cytotoxicity against human UACC62 cells; type: functional
[34] = tested on: SF-295; assay: Cytotoxicity against human SF295 cells; type: functional
[35] = tested on: COLO 205; assay: Cytotoxicity against human COLO205 cells; type: functional
[36] = tested on: SF-539; assay: Cytotoxicity against human SF539 cells; type: functional
[37] = tested on: U-251; assay: Cytotoxicity against human U251 cells; type: functional
[38] = tested on: NCI-H322M; assay: Cytotoxicity against human NCI-H322M cells; type: functional
[39] = tested on: SK-MEL-2; assay: Cytotoxicity against human SK-MEL-2 cells; type: functional
[40] = tested on: NCI-H460; assay: Cytotoxicity against human NCI-H460 cells; type: functional
[41] = tested on: UACC-257; assay: Cytotoxicity against human UACC257 cells; type: functional
[42] = tested on: SNB-75; assay: Cytotoxicity against human SNB75 cells; type: functional
[43] = tested on: OVCAR-8; assay: Cytotoxicity against human OVCAR8 cells; type: functional
[44] = read-out: pLC50 (the source's name) (converted)

What does the source list for `COc1ccc(C(=O)O[C@H]2[C@H](O[C@@H]3[C@@H](OC(C)=O)[C@H](O[C@H]4C[C@H]5[C@@H]6CC=C7C[C@@H](O)CC[C@]7(C)[C@H]6CC[C@]5(C)[C@@]4(O)[C@H](C)C(=O)CCC(C)C)OC[C@@H]3O)OC[C@@H](O)[C@@H]2O)cc1`?
GI50 [1]: 9.55 nM; CC50 [1, 44]: 4680 nM; TGI ([1]; read-out: pTGI (converted)): 2000 nM; GI50 [2]: 0.631 nM; CC50 [2, 44]: 2400 nM; TGI ([2]; read-out: pTGI (converted)): 2.29 nM; GI50 [3]: 30.2 nM; CC50 [3, 44]: 4370 nM; TGI ([3]; read-out: pTGI (converted)): 1910 nM; GI50 [4]: 0.759 nM; CC50 [4, 44]: 282 nM; TGI ([4]; read-out: pTGI (converted)): 43.6 nM; GI50 [5]: 0.38 nM; CC50 [5, 44]: 1290 nM; TGI ([5]; read-out: pTGI (converted)): 191 nM; GI50 [6]: 3.63 nM; CC50 [6, 44]: 5750 nM; TGI ([6]; read-out: pTGI (converted)): 2190 nM; GI50 [7]: 0.363 nM; CC50 [7, 44]: 1290 nM; TGI ([7]; read-out: pTGI (converted)): 110 nM; GI50 [8]: 0.269 nM; CC50 [8, 44]: 51.3 nM; TGI ([8]; read-out: pTGI (converted)): 0.955 nM; GI50 [9]: 0.129 nM; CC50 [9, 44]: 21.9 nM; TGI ([9]; read-out: pTGI (converted)): 0.549 nM; GI50 [10]: 0.407 nM; CC50 [10, 44]: 1100 nM; TGI ([10]; read-out: pTGI (converted)): 39.8 nM; GI50 [11]: 3.98 nM; CC50 [11, 44]: 10000 nM; TGI ([11]; read-out: pTGI (converted)): 1200 nM; GI50 [12]: 0.1 nM; CC50 [12, 44]: 1200 nM; TGI ([12]; read-out: pTGI (converted)): 7.08 nM; GI50 [13]: 24 nM; CC50 [13, 44]: 6610 nM; TGI ([13]; read-out: pTGI (converted)): 2000 nM; GI50 [14]: 0.776 nM; CC50 [14, 44]: 490 nM; TGI ([14]; read-out: pTGI (converted)): 8.91 nM; GI50 [15]: 77.6 nM; CC50 [15, 44]: 8910 nM; TGI ([15]; read-out: pTGI (converted)): 1910 nM; GI50 [16]: 12.9 nM; CC50 [16, 44]: 2880 nM; TGI ([16]; read-out: pTGI (converted)): 331 nM; GI50 [17]: 0.182 nM; CC50 [17, 44]: 6610 nM; TGI ([17]; read-out: pTGI (converted)): 550 nM; GI50 [18]: 0.219 nM; CC50 [18, 44]: 10000 nM; TGI ([18]; read-out: pTGI (converted)): 14.1 nM; GI50 [19]: 2.4 nM; CC50 [19, 44]: 7410 nM; TGI ([19]; read-out: pTGI (converted)): 851 nM; GI50 [20]: 0.0708 nM; CC50 [20, 44]: 407 nM; TGI ([20]; read-out: pTGI (converted)): 18.2 nM; GI50 [21]: 0.12 nM; CC50 [21, 44]: 6310 nM; TGI ([21]; read-out: pTGI (converted)): 129 nM; GI50 [22]: 11 nM; CC50 [22, 44]: 692 nM; TGI ([22]; read-out: pTGI (converted)): 95.5 nM; GI50 [23]: 1290 nM; CC50 [23, 44]: 6760 nM; TGI ([23]; read-out: pTGI (converted)): 2880 nM; GI50 [24]: 0.159 nM; CC50 [24, 44]: 129 nM; TGI ([24]; read-out: pTGI (converted)): 2 nM; GI50 [25]: 0.363 nM; CC50 [25, 44]: 324 nM; TGI ([25]; read-out: pTGI (converted)): 5.37 nM; GI50 [26]: 1.1 nM; CC50 [26, 44]: 3020 nM; TGI ([26]; read-out: pTGI (converted)): 32.4 nM; GI50 [27]: 5.13 nM; CC50 [27, 44]: 7760 nM; TGI ([27]; read-out: pTGI (converted)): 1510 nM; GI50 [28]: 0.0347 nM; IC50 [28]: 0.25 nM; TGI ([28]; read-out: pTGI (converted)): 182 nM; GI50 [29]: 1.51 nM; CC50 [29, 44]: 6920 nM; TGI ([29]; read-out: pTGI (converted)): 1910 nM; GI50 [30]: 7.94 nM; CC50 [30, 44]: 7240 nM; TGI ([30]; read-out: pTGI (converted)): 2190 nM; GI50 [31]: 0.209 nM; CC50 [31, 44]: 389 nM; TGI ([31]; read-out: pTGI (converted)): 1.58 nM; GI50 [32]: 3.71 nM; CC50 [32, 44]: 4270 nM; TGI ([32]; read-out: pTGI (converted)): 1510 nM; GI50 [33]: 0.309 nM; CC50 [33, 44]: 3.63 nM; TGI ([33]; read-out: pTGI (converted)): 1.29 nM; GI50 [34]: 0.0479 nM; CC50 [34, 44]: 30.2 nM; TGI ([34]; read-out: pTGI (converted)): 2.29 nM; GI50 [35]: 1 nM; CC50 [35, 44]: 288 nM; TGI ([35]; read-out: pTGI (converted)): 1.58 nM; GI50 [36]: 0.1 nM; CC50 [36, 44]: 182 nM; TGI ([36]; read-out: pTGI (converted)): 4.47 nM; GI50 [37]: 0.0257 nM; CC50 [37, 44]: 2510 nM; TGI ([37]; read-out: pTGI (converted)): 51.3 nM; GI50 [38]: 26.9 nM; CC50 [38, 44]: 5010 nM; TGI ([38]; read-out: pTGI (converted)): 1290 nM; GI50 [39]: 0.347 nM; CC50 [39, 44]: 5500 nM; TGI ([39]; read-out: pTGI (converted)): 17 nM; GI50 [40]: 0.159 nM; CC50 [40, 44]: 2190 nM; TGI ([40]; read-out: pTGI (converted)): 33.9 nM; GI50 [41]: 0.933 nM; CC50 [41, 44]: 40.7 nM; TGI ([41]; read-out: pTGI (converted)): 1.29 nM; GI50 [42]: 0.0417 nM; CC50 [42, 44]: 3020 nM; TGI ([42]; read-out: pTGI (converted)): 3.24 nM; GI50 [43]: 15.1 nM; CC50 [43, 44]: 5370 nM; TGI ([43]; read-out: pTGI (converted)): 1580 nM
